The term Ki denotes the equilibrium dissociation constant of an inhibitor or competing ligand from its target. Low values mean higher affinity, high ones lower affinity.

In one assay the target is T1, B2 bradykinin receptor (Homo sapiens, UniProt P30411).
T1 sequence (P30411 whole entry): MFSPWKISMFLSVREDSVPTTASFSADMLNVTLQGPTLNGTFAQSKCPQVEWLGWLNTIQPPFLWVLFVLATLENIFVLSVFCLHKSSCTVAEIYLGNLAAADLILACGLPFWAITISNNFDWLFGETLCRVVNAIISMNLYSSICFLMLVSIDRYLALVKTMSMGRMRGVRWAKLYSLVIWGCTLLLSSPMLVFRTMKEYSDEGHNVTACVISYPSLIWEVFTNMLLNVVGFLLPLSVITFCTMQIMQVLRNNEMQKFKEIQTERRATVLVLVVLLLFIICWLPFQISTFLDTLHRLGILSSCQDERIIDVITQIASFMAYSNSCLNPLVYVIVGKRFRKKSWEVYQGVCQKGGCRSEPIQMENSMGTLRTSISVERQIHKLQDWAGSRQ
Nature of the assay: Binding affinity towards human cloned Bradykinin receptor B2 expressed in CHO cells by [3H]bradykinin displacement. The format is cell-based. The gist of the method: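 Membranes from stably transfected CHO cells, scraped into 20 mM TES (pH 6.8) with 1 mM 1,10-phenanthroline, 140 μg/mL bacitracin and 0.1% BSA, then pelleted at 40000g for 15 min. Filtered through PEI-soaked GF/B filters and counted by scintillation. Means of ≥3 experiments in duplicate.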

Assay [1] is filed under the species Homo sapiens. Briefly: Ability of Compound (Agonist) to contract isolated human umbilical vein in absence of inhibitor. The format is functional.
The species entered for assay [2] is Homo sapiens. Briefly: (§1) Ability of Compound (Agonist) to contract isolated human umbilical vein in presence of inhibitor. In kind it is functional.
The species named for assay [3] is Homo sapiens. The description is as §1. In kind it is functional, organism-based. The following applies: read-out: pA2 (converted).

Residues, ends and D or L forms follow the SMILES beside them.

For `NC(N)=NCCC[C@@H](N)C(=O)N[C@@H](CCCN=C(N)N)C(=O)N1CCC[C@H]1C(=O)N1CC(O)C[C@H]1C(=O)NCC(=O)N[C@@H](Cc1cccs1)C(=O)N[C@@H](CO)C(=O)N[C@@H]1CCc2cccc3c2N(C1=O)[C@@H](C(=O)N[C@H](CCCN=C(N)N)C(=O)O)C3` (some centres not stated), the Ki on B2 bradykinin receptor (cho) turned out to be 140 nM.

The molecule `NC(N)=NCCC[C@@H](N)C(=O)N[C@@H](CCCN=C(N)N)C(=O)N1CCC[C@H]1C(=O)N1CC(O)C[C@H]1C(=O)NCC(=O)N[C@@H](Cc1cccs1)C(=O)N[C@@H](CO)C(=O)N[C@H]1CCc2cccc3c2N(C1=O)[C@@H](C(=O)N[C@H](CCCN=C(N)N)C(=O)O)C3` (some centres not stated) returned an inhibitory constant (Ki) at B2 bradykinin receptor (cho) of 160 nM.

On B2 bradykinin receptor, `Cc1ccc2c(c1)SC[C@@H](NC(=O)[C@H](CO)NC(=O)[C@H](Cc1cccs1)NC(=O)CNC(=O)[C@@H]1C[C@@H](O)CN1C(=O)[C@@H]1CCCN1C(=O)[C@H](CCCNC(=N)N)NC(=O)[C@H](N)CCCNC(=N)N)C(=O)N2CC(=O)N[C@@H](CCCNC(=N)N)C(=O)O` [listing 1 of 2 here] returned an inhibition constant Ki of 6 nM.

In the case of `Cc1ccc2c(c1)SC[C@@H](NC(=O)[C@H](CO)NC(=O)[C@H](Cc1cccs1)NC(=O)CNC(=O)[C@@H]1C[C@@H](O)CN1C(=O)[C@@H]1CCCN1C(=O)[C@H](CCCNC(=N)N)NC(=O)[C@H](N)CCCNC(=N)N)C(=O)N2CC(=O)N[C@@H](CCCNC(=N)N)C(=O)O` [listing 2 of 2 here], the results for the pD2 in the assay listed under Homo sapiens [1] and in the assay listed under Homo sapiens [2] were 7.3 and 7.4, respectively.

In turn, `NC(N)=NCCC[C@@H](N)C(=O)N[C@@H](CCCN=C(N)N)C(=O)N1CCC[C@H]1C(=O)N1CC(O)C[C@H]1C(=O)NCC(=O)N[C@@H](Cc1cccs1)C(=O)N[C@@H](CO)C(=O)N[C@@H]1CCN([C@@H](Cc2ccccc2)C(=O)N[C@@H](CCCN=C(N)N)C(=O)O)C1=O` (some centres not stated) registered a Ki on B2 bradykinin receptor of 2070 nM.

The molecule `NC(N)=NCCC[C@@H](N)C(=O)N[C@@H](CCCN=C(N)N)C(=O)N1CCC[C@H]1C(=O)N1CC(O)C[C@H]1C(=O)NCC(=O)N[C@@H](Cc1cccs1)C(=O)N[C@@H](CO)C(=O)N[C@]1(Cc2ccccc2)C(=O)C(Cc2ccccc2)N(CC(=O)N[C@@H](CCCN=C(N)N)C(=O)O)C1=O` (some centres not stated) came in with an inhibitory constant (Ki) at B2 bradykinin receptor of 14 nM.

Turning to `N=C(N)NCCC[C@@H](N)C(=O)N[C@@H](CCCNC(=N)N)C(=O)N1CCC[C@H]1C(=O)N1C[C@H](O)C[C@H]1C(=O)NCC(=O)N[C@@H](Cc1cccs1)C(=O)N[C@@H](CO)C(=O)N[C@@H]1COc2ccccc2N(CC(=O)N[C@@H](CCCNC(=N)N)C(=O)O)C1=O` [listing 1 of 2 here], the affinity on B2 bradykinin receptor corresponds to a Ki of 2.5 nM.

Molecule `N=C(N)NCCC[C@@H](N)C(=O)N[C@@H](CCCNC(=N)N)C(=O)N1CCC[C@H]1C(=O)N1C[C@H](O)C[C@H]1C(=O)NCC(=O)N[C@@H](Cc1cccs1)C(=O)N[C@@H](CO)C(=O)N[C@@H]1COc2ccccc2N(CC(=O)N[C@@H](CCCNC(=N)N)C(=O)O)C1=O` [listing 2 of 2 here] showed a pD2 in the assay listed under Homo sapiens [1] of 5.1.

As to `N=C(N)NCCC[C@@H](N)C(=O)N[C@@H](CCCNC(=N)N)C(=O)N1CCC[C@H]1C(=O)N1CC(O)C[C@H]1C(=O)NCC(=O)N[C@@H](Cc1cccs1)C(=O)N[C@@H](CO)C(=O)N[C@H]1CCCN(CC(=O)N[C@@H](CCCNC(=N)N)C(=O)O)C1=O` (some centres not stated), the Ki on B2 bradykinin receptor was found to be 18600 nM.

As for `N=C(N)NCCC[C@@H](N)C(=O)N[C@@H](CCCNC(=N)N)C(=O)N1CCC[C@H]1C(=O)N1CC(O)C[C@H]1C(=O)NCC(=O)N[C@@H](Cc1cccs1)C(=O)N[C@@H](CO)C(=O)N[C@H]1CCCCN(CC(=O)N[C@@H](CCCNC(=N)N)C(=O)O)C1=O` (some centres not stated), the affinity on B2 bradykinin receptor, expressed as Ki, was 520 nM.

`N=C(N)NCCC[C@@H](N)C(=O)N[C@@H](CCCNC(=N)N)C(=O)N1CCC[C@H]1C(=O)N1CC(O)C[C@H]1C(=O)NCC(=O)N[C@@H](Cc1cccs1)C(=O)N[C@@H](CO)C(=O)N[C@@H]1CCN(CC(=O)N[C@@H](CCCNC(=N)N)C(=O)O)C1=O` (some centres not stated): the inhibition constant Ki at B2 bradykinin receptor was found to be 4900 nM.

For `NC(N)=NCCC[C@@H](N)C(=O)N[C@@H](CCCN=C(N)N)C(=O)N1CCC[C@H]1C(=O)N1CC(O)C[C@H]1C(=O)NCC(=O)N[C@@H](Cc1cccs1)C(=O)N[C@@H](CO)C(=O)N[C@@H]1CCCCN(CC(=O)N[C@@H](CCCN=C(N)N)C(=O)O)C1=O` (some centres not stated), the Ki at B2 bradykinin receptor was 770 nM.

On to `N=C(N)NCCC[C@@H](N)C(=O)N[C@@H](CCCNC(=N)N)C(=O)N1CCC[C@H]1C(=O)N1C[C@H](O)C[C@H]1C(=O)NCC(=O)N[C@@H](Cc1cccs1)C(=O)N[C@@H](CO)C(=O)N[C@@H]1CSc2ccccc2N(CC(=O)N[C@@H](CCCNC(=N)N)C(=O)O)C1=O` [listing 1 of 2 here], for which, on B2 bradykinin receptor, affinity was put at a Ki of 0.7 nM.

On to `N=C(N)NCCC[C@@H](N)C(=O)N[C@@H](CCCNC(=N)N)C(=O)N1CCC[C@H]1C(=O)N1C[C@H](O)C[C@H]1C(=O)NCC(=O)N[C@@H](Cc1cccs1)C(=O)N[C@@H](CO)C(=O)N[C@@H]1CSc2ccccc2N(CC(=O)N[C@@H](CCCNC(=N)N)C(=O)O)C1=O` [listing 2 of 2 here], for which the figures for the pD2 in the assay filed under Homo sapiens [1] and in the assay listed under Homo sapiens [2] were 6.7 and 6.8, respectively.

Molecule `N=C(N)NCCC[C@@H](N)C(=O)N[C@@H](CCCNC(=N)N)C(=O)N1CCC[C@H]1C(=O)N1CC(O)C[C@H]1C(=O)NCC(=O)N[C@@H](Cc1cccs1)C(=O)N[C@@H](CO)C(=O)N[C@H]1CCN(CC(=O)N[C@@H](CCCNC(=N)N)C(=O)O)C1=O` (some centres not stated) returned a Ki on B2 bradykinin receptor of 1030 nM.

`N=C(N)NCCC[C@H](NC(=O)CN1C(=O)[C@H](NC(=O)[C@H](CO)NC(=O)[C@H](Cc2cccs2)NC(=O)CNC(=O)[C@@H]2C[C@@H](O)CN2C(=O)[C@@H]2CCCN2C(=O)[C@H](CCCNC(=N)N)NC(=O)[C@@H](N)CCCCN)CSc2ccccc21)C(=O)O` [listing 1 of 2 here] displayed an inhibitory constant (Ki) at B2 bradykinin receptor of 0.07 nM.

Take `N=C(N)NCCC[C@H](NC(=O)CN1C(=O)[C@H](NC(=O)[C@H](CO)NC(=O)[C@H](Cc2cccs2)NC(=O)CNC(=O)[C@@H]2C[C@@H](O)CN2C(=O)[C@@H]2CCCN2C(=O)[C@H](CCCNC(=N)N)NC(=O)[C@@H](N)CCCCN)CSc2ccccc21)C(=O)O` [listing 2 of 2 here]: the pD2 in the assay listed under Homo sapiens [1] was determined as 7; in the assay listed under Homo sapiens [2], 7.1.

For the molecule `COc1ccc(C[C@@H](CN[C@@H](CCCN=C(N)N)C(=O)O)NC(=O)[C@@H]2CCCN2C(=O)[C@H](CO)NC(=O)[C@H](Cc2cccs2)NC(=O)CNC(=O)[C@@H]2C[C@@H](O)CN2C(=O)[C@@H]2CCCN2C(=O)[C@@H](N)CCCN=C(N)N)cc1` (HELM PEPTIDE1{R.P.[Hyp].G.[O=C([C@H](Cc1cccs1)N[*:1])[*:2]].S.P.[COc1ccc(C[C@@H](CN[C@@H](CCCN=C(N)N)C(=O)O)N[*:1])cc1]}$$$$V2.0), the values for the pD2 in the assay listed under Homo sapiens [1] and in the assay listed under Homo sapiens [2] were 6.9 and 7.1, respectively.

`NC(N)=NCCC[C@@H](N)C(=O)N[C@@H](CCCN=C(N)N)C(=O)N1CCC[C@H]1C(=O)N1C[C@H](O)C[C@H]1C(=O)NCC(=O)N[C@@H](Cc1cccs1)C(=O)N[C@@H](CO)C(=O)NC1N=C(c2ccccc2)c2ccccc2N(CC(=O)N[C@@H](CCCN=C(N)N)C(=O)O)C1=O` (stereo in doubt; 34) registered a Ki on B2 bradykinin receptor (cho) of 86 nM.

Turning to `NC(N)=NCCC[C@@H](N)C(=O)N[C@@H](CCCN=C(N)N)C(=O)N1CCC[C@H]1C(=O)N1C[C@H](O)C[C@H]1C(=O)NCC(=O)N[C@@H](Cc1cccs1)C(=O)N[C@@H](CO)C(=O)NC1N=C(c2ccccc2)c2ccccc2N(CC(=O)N[C@@H](CCCN=C(N)N)C(=O)O)C1=O` (stereo in doubt; 35), the affinity at B2 bradykinin receptor (cho) corresponds to a Ki of 1040 nM.

As to `N=C(N)NCCC[C@@H](N)C(=O)N[C@@H](CCCNC(=N)N)C(=O)N1CCC[C@H]1C(=O)N1C[C@H](O)C[C@H]1C(=O)NCC(=O)N[C@@H](Cc1cccs1)C(=O)N[C@@H](CO)C(=O)N1Cc2ccccc2C[C@@H]1C(=O)N1[C@H](C(=O)N[C@@H](CCCNC(=N)N)C(=O)O)C[C@@H]2CCCC[C@@H]21` [ICATIBANT], the Kb in the assay filed under Homo sapiens [3] was 6.31 nM.

As to H-RPPGFSPFR-OH [BRADYKININ], the pD2 in the assay filed under Homo sapiens [1] is 7.4; in the assay filed under Homo sapiens [2], 7.9.

Source of the values: ChEMBL document CHEMBL1132436 (J Med Chem, 1999).
